From ChEMBL document CHEMBL1629660, “Pharmacodynamics of tigecycline against phenotypically diverse Staphylococcus aureus isolates in a murine thigh model” (Antimicrob Agents Chemother, 2009)
Converted amounts (≈) assume the structure as drawn.

Assays:
Staphylococcus aureus [1] = experiment: Antimicrobial activity against community acquired methicillin-resistant Staphylococcus aureus isolate 156 infected in immunocompetent ICR mouse assessed as reduction in bacterial load at […] after 24 hrs; type: functional
Procedure, shortened: (§1)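 Non-neutropenic ICR mice (no cyclophosphamide). Each thigh inoculated im with 0.1 ml of ~10^8 CFU/ml. Tigecycline given sc once daily at 1.56, 3.13, 6.25 or 12.5 mg/kg starting 2 h post-infection, 3 mice/group. Thighs harvested at 24 h, homogenized, plated on blood agar; log10 CFU change vs 0-h controls.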

Staphylococcus aureus [2] = experiment: Antimicrobial activity against Hospital-acquired methicillin-resistant Staphylococcus aureus isolate 56 by broth microdilution method; type: functional
Procedure, shortened: (§2)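 Tigecycline MIC by CLSI broth microdilution, run in triplicate; modal MIC reported. Isolates stored at –80°C in double-strength skim milk and subcultured twice on Trypticase soy agar with 5% sheep blood before use.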

[3] = r2 for fAUC/MIC in community acquired methicillin-resistant Staphylococcus aureus isolate 144-infected neutropenic ICR mouse
Staphylococcus aureus [4] = experiment: Antimicrobial activity against community-acquired methicillin-resistant Staphylococcus aureus isolate 156 infected in neutropenic ICR mouse assessed as decrease in bacterial density at 1.56 to 400 mg/kg, sc after 24 hrs; type: functional; conditions: dose mg/kg 1.56-400; route subcutaneous
Procedure, shortened: (§3)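 Female ICR mice (~25 g) made neutropenic with cyclophosphamide 150 and 100 mg/kg ip, 4 and 1 days before infection. Each thigh inoculated im with 0.1 ml of ~10^7 CFU/ml from an overnight subculture. Tigecycline sc (0.2 ml) given 2 h later as single or multiple doses of 1.56–50 mg/kg, 1.56–400 mg/kg/day, 3 mice/group. Saline-injected controls. Thighs harvested at 24 h, homogenized in saline, plated on blood agar; log10 CFU change vs 0-h controls.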

[5] = fAUC/MIC in hospital-acquired methicillin-resistant Staphylococcus aureus isolate 56-infected neutropenic ICR mouse at stasis dose; type: functional
Procedure, shortened: (§4)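 Single-dose serum PK in infected neutropenic mice (sc 6.25–50 mg/kg; HPLC; two-compartment fit; AUC by trapezoidal rule; lower doses simulated). Free fraction from ultrafiltration of spiked mouse serum, in triplicate. Free exposures divided by modal MIC and plotted against 24-h log10 CFU change with a sigmoidal Emax model; EI50, EI80 and stasis values read from the fitted curves.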

[6] = AUC (0 to 24 hrs) in neutropenic ICR mouse infected with Staphylococcus aureus ATCC 29213 at 12.5 mg/kg, sc by HPLC; type: ADME, organism-based; design: time < 24 hr, dose 12.5 mg/kg, route subcutaneous; conditions: plasma
Procedure, shortened: (§5)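 Neutropenic female ICR mice (cyclophosphamide 150 and 100 mg/kg ip, 4 days and 1 day before inoculation), both thighs inoculated im with ~10^7 CFU/ml of ATCC 29213. Single sc doses of 50, 25, 12.5 or 6.25 mg/kg. Cardiac blood taken from groups of six at 8–12 times over 0.5–24 h. Serum measured by HPLC (linear 0.05–5 µg/ml). Two-compartment fit by nonlinear least squares; AUC by trapezoidal rule.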

[7] = fAUC/MIC in community acquired methicillin-resistant Staphylococcus aureus isolate 156 infected-immunocompetent ICR mouse at 12.5 […], sc QD; type: functional
Procedure, shortened: (§6)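 Derived from neutropenic-mouse serum PK (HPLC, two-compartment fit) with ultrafiltration protein-binding correction, divided by modal MIC.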

Staphylococcus aureus [8] = experiment: Antimicrobial activity against community acquired methicillin-resistant Staphylococcus aureus isolate 156 infected in immunocompetent ICR mouse assessed as reduction in bacterial load at 12.5 […] after 24 hrs; type: functional; procedure, shortened: as §1
Staphylococcus aureus [9] = experiment: Antimicrobial activity against community acquired methicillin-resistant Staphylococcus aureus isolate 156 infected in neutropenic ICR mouse assessed as change in bacterial load at 12.5 […] after 24 hrs; type: functional; procedure, shortened: as §3
Staphylococcus aureus [10] = experiment: Antimicrobial activity against community acquired methicillin-resistant Staphylococcus aureus isolate 156 infected in immunocompetent ICR mouse assessed as reduction in bacterial load at 1.56 […] after 24 hrs; type: functional; procedure, shortened: as §1
[11] = fAUC/MIC in hospital-acquired methicillin-resistant Staphylococcus aureus isolate 152-infected neutropenic ICR mouse at 80% effective exposure index; type: functional; procedure, shortened: as §4
[12] = Tmax in neutropenic ICR mouse infected with Staphylococcus aureus ATCC 29213 at 25 mg/kg, sc by HPLC; type: ADME, organism-based; design: dose 25 mg/kg, route subcutaneous; conditions: in vivo; procedure, shortened: as §5
Staphylococcus aureus [13] = experiment: Antimicrobial activity against hospital-acquired methicillin-resistant Staphylococcus aureus isolate 56 infected in neutropenic ICR mouse assessed as change in bacterial load after 24 hrs; type: functional; procedure, shortened: as §3
[14] = r2 for fAUC/MIC in methicillin-sensitive Staphylococcus aureus ATCC 25923-infected neutropenic ICR mouse
[15] = r2 for fAUC/MIC in hospital-acquired methicillin-resistant Staphylococcus aureus isolate 152-infected neutropenic ICR mouse
[16] = r2 for fCmax/MIC in methicillin-sensitive Staphylococcus aureus ATCC 29213-infected neutropenic ICR mouse
[17] = r2 for fT>MIC in community acquired methicillin-resistant Staphylococcus aureus isolate 147-infected neutropenic ICR mouse
[18] = fAUC/MIC in community acquired methicillin-resistant Staphylococcus aureus isolate 156 infected-immunocompetent ICR mouse at […], sc QD; type: functional
Acinetobacter baumannii = experiment: Antimicrobial activity against carbapenem-intermediate,-resistant Acinetobacter baumannii assessed as decrease in bacterial count at 0.6 times of MIC after 24 hrs by time kill analysis; type: functional
[19] = fAUC/MIC in community acquired methicillin-resistant Staphylococcus aureus isolate 156 infected-immunocompetent ICR mouse at 6.25 […], sc QD; type: functional; procedure, shortened: as §6
[20] = fAUC/MIC in methicillin-sensitive Staphylococcus aureus ATCC 25923-infected neutropenic ICR mouse at stasis dose; type: functional; procedure, shortened: as §4
[21] = Protein binding in methicillin-sensitive Staphylococcus aureus ATCC 29213-infected neutropenic ICR mouse serum at 50 mg/kg, sc by HPLC; type: ADME, organism-based; design: dose 50 mg/kg, route subcutaneous; conditions: read-out: PB (converted)
[22] = fAUC/MIC in community acquired methicillin-resistant Staphylococcus aureus isolate 144-infected neutropenic ICR mouse at stasis dose; type: functional; procedure, shortened: as §4
Staphylococcus aureus [23] = experiment: Antimicrobial activity against community acquired methicillin-resistant Staphylococcus aureus isolate 156 infected in neutropenic ICR mouse assessed as change in bacterial load at 3.13 […] after 24 hrs; type: functional; procedure, shortened: as §3
[24] = r2 for fCmax/MIC in methicillin-sensitive Staphylococcus aureus ATCC 25923-infected neutropenic ICR mouse
Staphylococcus aureus [25] = experiment: Antimicrobial activity against Community-acquired methicillin-resistant Staphylococcus aureus isolate 156 by broth microdilution method; type: functional; procedure, shortened: as §2
[26] = AUC in neutropenic ICR mouse infected with Staphylococcus aureus ATCC 29213 at 6.25 to 50 mg/kg, sc; type: ADME, organism-based; design: dose 6.25-50 mg/kg, route subcutaneous; conditions: plasma; procedure, shortened: as §5
[27] = r2 for fCmax/MIC in community acquired methicillin-resistant Staphylococcus aureus isolate 144-infected neutropenic ICR mouse
[28] = fAUC/MIC in methicillin-sensitive Staphylococcus aureus ATCC 25923-infected neutropenic ICR mouse at 50% effective exposure index; type: functional

CN(C)c1cc(NC(=O)CNC(C)(C)C)c(O)c2c1C[C@H]1C[C@H]3[C@H](N(C)C)C(O)=C(C(N)=O)C(=O)[C@@]3(O)C(O)=C1C2=O [TIGECYCLINE]
log10cfu (Staphylococcus aureus [1]): 1.9 | MIC (Staphylococcus aureus [2]): 0.5 µg/mL (≈ 0.854 µM) | r2 [3]: 0.954 | CFU (Staphylococcus aureus [4]): 1.5 | fAUC/MIC [5]: 2.5 | AUC(0-t) at 24 h [6]: 9100 ng·h/mL | fAUC/MIC [7]: 8.8 | log10cfu (Staphylococcus aureus [8]): 1.6 | log10CFU/ml (Staphylococcus aureus [9]): -1.1 | log10cfu (Staphylococcus aureus [10]): 1.6 | fAUC/MIC [11]: 2.8 | Tmax [12]: 31.8 min | log10CFU/ml (Staphylococcus aureus [13]): 2 | r2 [14]: 0.877 | r2 [15]: 0.997 | r2 [16]: 0.974 | r2 [17]: 0.483% | fAUC/MIC [18]: 3.6 | log10cfu (Acinetobacter baumannii): 1.5 | fAUC/MIC [19]: 7.2 | fAUC/MIC [20]: 5.3 | fraction unbound [21]: 0.071 | fAUC/MIC [22]: 2.6 | log10CFU/ml (Staphylococcus aureus [23]): 0.5 | r2 [24]: 0.508 | MIC (Staphylococcus aureus [25]): 0.125 µg/mL (≈ 0.213 µM) | AUC [26]: 1200 ng·h/mL | r2 [27]: 0.77 | fAUC/MIC [28]: 5
